Data: ChEMBL document CHEMBL1629528 (J Med Chem, 2010)
Calls of active or inactive are those of the source. No cut-off for these calls is given here.

Legend:
[1] = tested on: Rattus norvegicus; assay: Inhibition of 8-OH-DPAT-induced hyperlocomotory activity in Sprague-Dawley rat administered orally 60 mins before 8-OH-DPATchallenge; type: functional; conditions: for ED50: po
Method in brief: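 Male Sprague-Dawley rats (250–350 g) dosed orally (5 mL/kg) at 0.03, 0.1 or 0.3 mg/kg or vehicle, 60 min before sc 8-OH-DPAT 0.2 mg/kg (2 mL/kg). Total distance travelled recorded by infrared sensors over 30 min immediately after; 8–9 rats per group.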

[2] = biological target: T1, 5-hydroxytryptamine receptor 1B (Homo sapiens, UniProt P28222); assay: Intrinsic activity at human recombinant 5-HT1B receptor expressed in CHO cells by [S35]GTPgammaS binding assay relative to 5-HT; type: functional, cell-based
Method in brief: (§1)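 [35S]-GTPγS binding in membranes from 10^6 cells (HEK293 for 5-HT1A; CHO for 5-HT1B, 5-HT1D), preincubated 30 min at 30 °C with compound in 20 mM HEPES pH 7.4, 3 mM MgCl2, 100 mM NaCl, 10 μM GDP, 0.2 mM ascorbate. 100 pM [35S]-GTPγS added, 30 min more at 30 °C; nonspecific with 20 μM GTPγS; filtration and scintillation counting.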

[3] = biological target: T2, 5-hydroxytryptamine receptor 1A (Homo sapiens) (UniProt P08908); assay: Intrinsic activity at human recombinant 5-HT1A receptor expressed in HEK293 cells by [S35]GTPgammaS binding assay relative to 5-HT; type: functional, cell-based; method in brief: as §1
T2 sequence (whole entry): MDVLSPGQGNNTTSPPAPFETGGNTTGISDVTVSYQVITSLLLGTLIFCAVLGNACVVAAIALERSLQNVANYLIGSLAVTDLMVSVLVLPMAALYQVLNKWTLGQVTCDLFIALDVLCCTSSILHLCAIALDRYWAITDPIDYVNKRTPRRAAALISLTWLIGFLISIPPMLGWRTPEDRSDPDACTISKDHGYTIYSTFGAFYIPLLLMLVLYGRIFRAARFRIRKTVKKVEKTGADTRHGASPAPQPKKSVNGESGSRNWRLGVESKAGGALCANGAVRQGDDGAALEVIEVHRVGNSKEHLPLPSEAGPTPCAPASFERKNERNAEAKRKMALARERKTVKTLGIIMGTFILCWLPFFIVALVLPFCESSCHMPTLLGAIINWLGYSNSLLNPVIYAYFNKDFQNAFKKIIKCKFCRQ

[4] = biological target: T3, 5-hydroxytryptamine receptor 1D (Homo sapiens, UniProt P28221); assay: Inverse agonist activity at human recombinant 5-HT1D receptor expressed in CHO cells by [S35]GTPgammaS binding assay; type: functional, cell-based; method in brief: as §1
[5] = biological target: 5-hydroxytryptamine receptor 6 (Homo sapiens, UniProt P50406); assay: Binding affinity to human recombinant 5-HT6 receptor by radioligand displacement assay
[6] = biological target: T4, 5-hydroxytryptamine receptor 1A (Homo sapiens, UniProt P08908); assay: Displacement of [3H]WAY100635 from human recombinant 5-HT1A receptor expressed in CHO cells; type: cell-based
T4 sequence (P08908 whole entry): T2 sequence (whole entry)

[7] = biological target: T3, 5-hydroxytryptamine receptor 1D; assay: Displacement of [3H]5-HT from human recombinant 5-HT1D receptor expressed in CHO cells; type: cell-based
[8] = biological target: D(3) dopamine receptor (Homo sapiens, UniProt P35462); assay: Binding affinity to human recombinant dopamine D3 receptor by radioligand displacement assay
[9] = biological target: T3, 5-hydroxytryptamine receptor 1D; assay: Intrinsic activity at human recombinant 5-HT1D receptor expressed in CHO cells by [S35]GTPgammaS binding assay relative to 5-HT; type: functional, cell-based; method in brief: as §1
[10] = biological target: Sodium-dependent serotonin transporter (Rattus norvegicus, UniProt P31652); assay: Inhibition of [3H]5-HT uptake at SERT in rat cortical synaptosomes; type: subcellular, Brain
[11] = biological target: T5, 5-hydroxytryptamine receptor 2C (Homo sapiens, UniProt P28335); assay: Binding affinity to human recombinant 5-HT2C receptor by radioligand displacement assay
T5 sequence (P28335 whole entry): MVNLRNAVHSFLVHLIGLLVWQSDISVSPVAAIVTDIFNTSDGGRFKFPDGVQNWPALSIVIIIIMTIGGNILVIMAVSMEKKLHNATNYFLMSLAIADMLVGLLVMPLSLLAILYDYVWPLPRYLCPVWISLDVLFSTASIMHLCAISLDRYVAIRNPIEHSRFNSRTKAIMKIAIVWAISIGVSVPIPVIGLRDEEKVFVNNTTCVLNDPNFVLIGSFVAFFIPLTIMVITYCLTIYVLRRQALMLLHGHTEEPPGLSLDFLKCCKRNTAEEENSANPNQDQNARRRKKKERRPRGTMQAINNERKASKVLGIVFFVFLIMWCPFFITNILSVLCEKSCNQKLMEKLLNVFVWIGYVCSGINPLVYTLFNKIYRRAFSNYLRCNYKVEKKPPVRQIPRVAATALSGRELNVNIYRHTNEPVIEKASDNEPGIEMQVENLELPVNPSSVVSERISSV

[12] = biological target: T1, 5-hydroxytryptamine receptor 1B; assay: Displacement of [3H]5-HT from human recombinant 5-HT1B receptor expressed in CHO cells; type: cell-based
[13] = biological target: Voltage-gated inwardly rectifying potassium channel KCNH2 (Homo sapiens, UniProt Q12809); assay: Displacement of [3H]dofetilide from human ERG by SPA
[14] = biological target: 5-hydroxytryptamine receptor 7 (Homo sapiens, UniProt P34969); assay: Binding affinity to human recombinant 5-HT7 receptor by radioligand displacement assay
[15] = biological target: 5-hydroxytryptamine receptor 2A (Homo sapiens, UniProt P28223); assay: Binding affinity to human recombinant 5-HT2A receptor by radioligand displacement assay
[16] = biological target: D(2) dopamine receptor (Homo sapiens, UniProt P14416); assay: Binding affinity to human recombinant dopamine D2 receptor by radioligand displacement assay
[17] = biological target: 5-hydroxytryptamine receptor 2B (Homo sapiens, UniProt P41595); assay: Binding affinity to human recombinant 5-HT2B receptor by radioligand displacement assay
[18] = Ratio of drug level in brain to blood in Sprague-Dawley rat after 1 hr; type: ADME, tissue-based; conditions: read-out: BBR
Method in brief: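 Male Sprague-Dawley rats dosed iv at 0.5 mg/kg (2.5% DMSO in glucosate), n=3, as a cassette. At 1 h, CO2 anaesthesia, blood taken by heart puncture and brain removed. Both matrices analysed by protein precipitation and LC-MS/MS.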

[19] = Clearance in Sprague-Dawley rat at 0.5 mg/kg, iv after 24 hrs; type: ADME, organism-based; parameters: dose 0.5 mg/kg, route intravenous; conditions: in vivo
Method in brief: (§2)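 Male Sprague-Dawley rats given 0.5 mg/kg iv (2 mL/kg, 2.5% DMSO in glucosate solution), n=3, cassette dosing; blood collected at intervals up to 24 h, protein precipitation and LC-MS/MS quantification.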

[20] = Solubility of the compound in water; type: physicochemical
Method in brief: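 Measured on the dihydrochloride salt form, dissolved in water.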

[21] = Solubility of the compound in simulated gastric fluid at pH 1.2 at 25 degC; type: physicochemical
[22] = Cmax in Sprague-Dawley rat at 1 mg/kg, po after 24 hrs; type: ADME, organism-based; parameters: dose 1 mg/kg, route oral; conditions: in vivo
Method in brief: (§3)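 Male Sprague-Dawley rats dosed po at 1 mg/kg (10 mL/kg, 1% DMSO in aqueous 0.5% methocel), n=3, as a cassette with other compounds; blood sampled at intervals up to 24 h and analysed by protein precipitation then LC-MS/MS.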

[23] = Solubility of the compound in fed state simulated intestinal fluid at pH 5.5 at 25 degC; type: physicochemical
Method in brief: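 Solubility determined at 25 °C in fed state simulated intestinal fluid at pH 5.5.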

[24] = Half life in Sprague-Dawley rat at 0.5 mg/kg, iv after 24 hrs; type: ADME, organism-based; parameters: dose 0.5 mg/kg, route intravenous; conditions: in vivo; method in brief: as §2
[25] = AUC (0 to infinity) in Sprague-Dawley rat at 1 mg/kg, po after 24 hrs; type: ADME, organism-based; parameters: time infinity, dose 1 mg/kg, route oral; conditions: plasma; method in brief: as §3
[26] = Oral bioavailability in Sprague-Dawley rat at 1 mg/kg, po after 24 hrs; type: ADME, organism-based; conditions: in vivo; method in brief: as §3

T1 sequence (P28222 whole entry): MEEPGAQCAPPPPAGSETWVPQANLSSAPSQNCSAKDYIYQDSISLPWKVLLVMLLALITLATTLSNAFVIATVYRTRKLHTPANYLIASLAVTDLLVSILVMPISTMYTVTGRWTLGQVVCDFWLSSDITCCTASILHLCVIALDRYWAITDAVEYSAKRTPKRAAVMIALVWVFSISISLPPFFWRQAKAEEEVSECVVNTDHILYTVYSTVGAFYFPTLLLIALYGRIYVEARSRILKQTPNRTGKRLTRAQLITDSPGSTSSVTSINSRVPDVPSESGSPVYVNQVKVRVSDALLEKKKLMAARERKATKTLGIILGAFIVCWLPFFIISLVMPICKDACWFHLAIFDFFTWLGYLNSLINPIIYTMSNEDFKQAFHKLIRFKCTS
T3 sequence (P28221 whole entry): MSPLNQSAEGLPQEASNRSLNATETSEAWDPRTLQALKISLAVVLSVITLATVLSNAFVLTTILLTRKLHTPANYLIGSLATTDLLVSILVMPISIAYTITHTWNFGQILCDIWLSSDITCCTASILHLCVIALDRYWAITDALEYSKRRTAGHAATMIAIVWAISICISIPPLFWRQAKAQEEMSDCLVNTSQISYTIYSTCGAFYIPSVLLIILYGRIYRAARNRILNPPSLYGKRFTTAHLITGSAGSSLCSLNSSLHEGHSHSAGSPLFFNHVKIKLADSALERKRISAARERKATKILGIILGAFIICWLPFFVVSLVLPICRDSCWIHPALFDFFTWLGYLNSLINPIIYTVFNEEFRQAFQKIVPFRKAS
Chain of Voltage-gated inwardly rectifying potassium channel KCNH2 (Q12809 whole entry): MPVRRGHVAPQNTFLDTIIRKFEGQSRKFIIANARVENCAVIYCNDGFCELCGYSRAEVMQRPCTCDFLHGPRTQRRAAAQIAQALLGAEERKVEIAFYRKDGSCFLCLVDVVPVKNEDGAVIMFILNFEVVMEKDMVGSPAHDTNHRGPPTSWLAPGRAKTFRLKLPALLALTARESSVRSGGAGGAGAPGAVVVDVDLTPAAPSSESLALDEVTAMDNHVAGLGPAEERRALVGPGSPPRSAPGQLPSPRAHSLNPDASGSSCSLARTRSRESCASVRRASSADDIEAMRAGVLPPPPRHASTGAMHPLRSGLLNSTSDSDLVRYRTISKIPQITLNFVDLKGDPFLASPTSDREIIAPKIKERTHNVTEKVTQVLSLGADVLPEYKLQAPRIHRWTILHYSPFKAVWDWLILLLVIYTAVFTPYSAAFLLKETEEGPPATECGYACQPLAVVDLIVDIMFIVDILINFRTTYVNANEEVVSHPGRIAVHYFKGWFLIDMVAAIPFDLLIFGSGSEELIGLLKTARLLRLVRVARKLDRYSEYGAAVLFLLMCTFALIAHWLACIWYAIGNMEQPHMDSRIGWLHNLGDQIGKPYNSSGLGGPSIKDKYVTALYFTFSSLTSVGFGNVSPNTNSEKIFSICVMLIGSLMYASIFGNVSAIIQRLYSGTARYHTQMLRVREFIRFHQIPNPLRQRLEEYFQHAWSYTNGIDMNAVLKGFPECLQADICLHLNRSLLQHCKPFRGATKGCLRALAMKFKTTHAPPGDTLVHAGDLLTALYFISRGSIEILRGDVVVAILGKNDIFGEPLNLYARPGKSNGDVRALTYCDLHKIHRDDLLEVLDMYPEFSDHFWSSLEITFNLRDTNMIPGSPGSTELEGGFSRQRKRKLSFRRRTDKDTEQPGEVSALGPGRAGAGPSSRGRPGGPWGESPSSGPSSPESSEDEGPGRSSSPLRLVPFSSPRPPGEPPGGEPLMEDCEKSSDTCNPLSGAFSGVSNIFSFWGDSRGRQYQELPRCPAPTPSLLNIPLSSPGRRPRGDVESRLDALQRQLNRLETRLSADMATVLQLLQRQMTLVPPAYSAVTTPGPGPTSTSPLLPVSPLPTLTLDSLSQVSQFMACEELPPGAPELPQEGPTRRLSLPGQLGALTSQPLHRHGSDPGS
Chain of 5-hydroxytryptamine receptor 2B (P41595 whole entry): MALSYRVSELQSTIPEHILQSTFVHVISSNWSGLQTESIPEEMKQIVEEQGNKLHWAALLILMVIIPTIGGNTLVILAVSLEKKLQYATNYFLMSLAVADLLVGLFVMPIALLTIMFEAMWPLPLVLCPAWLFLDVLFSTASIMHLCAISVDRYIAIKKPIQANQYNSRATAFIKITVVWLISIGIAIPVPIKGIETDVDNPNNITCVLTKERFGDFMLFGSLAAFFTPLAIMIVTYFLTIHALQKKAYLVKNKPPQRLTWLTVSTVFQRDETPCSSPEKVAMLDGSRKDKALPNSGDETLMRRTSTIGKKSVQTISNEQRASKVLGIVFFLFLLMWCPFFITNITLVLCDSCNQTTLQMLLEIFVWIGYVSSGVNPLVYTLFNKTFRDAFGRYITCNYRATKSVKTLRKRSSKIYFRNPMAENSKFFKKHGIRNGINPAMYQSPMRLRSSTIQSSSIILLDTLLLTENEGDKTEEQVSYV
Chain of Sodium-dependent serotonin transporter (P31652 whole entry): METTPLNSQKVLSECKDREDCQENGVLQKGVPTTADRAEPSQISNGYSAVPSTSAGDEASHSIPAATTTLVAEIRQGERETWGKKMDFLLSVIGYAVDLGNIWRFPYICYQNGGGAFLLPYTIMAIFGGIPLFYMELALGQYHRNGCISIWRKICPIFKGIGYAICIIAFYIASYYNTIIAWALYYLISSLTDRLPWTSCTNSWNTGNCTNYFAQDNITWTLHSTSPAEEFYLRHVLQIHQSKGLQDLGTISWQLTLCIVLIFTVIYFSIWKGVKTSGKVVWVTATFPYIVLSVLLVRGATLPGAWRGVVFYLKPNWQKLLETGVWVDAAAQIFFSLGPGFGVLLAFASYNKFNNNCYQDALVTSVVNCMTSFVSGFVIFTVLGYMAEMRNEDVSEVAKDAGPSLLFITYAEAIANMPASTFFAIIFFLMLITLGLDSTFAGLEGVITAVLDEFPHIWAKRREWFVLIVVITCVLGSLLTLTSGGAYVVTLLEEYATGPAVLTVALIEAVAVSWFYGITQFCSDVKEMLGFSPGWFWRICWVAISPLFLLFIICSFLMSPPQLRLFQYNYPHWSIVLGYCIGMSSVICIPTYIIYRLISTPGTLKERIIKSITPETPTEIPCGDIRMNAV
Chain of 5-hydroxytryptamine receptor 6 (P50406 whole entry): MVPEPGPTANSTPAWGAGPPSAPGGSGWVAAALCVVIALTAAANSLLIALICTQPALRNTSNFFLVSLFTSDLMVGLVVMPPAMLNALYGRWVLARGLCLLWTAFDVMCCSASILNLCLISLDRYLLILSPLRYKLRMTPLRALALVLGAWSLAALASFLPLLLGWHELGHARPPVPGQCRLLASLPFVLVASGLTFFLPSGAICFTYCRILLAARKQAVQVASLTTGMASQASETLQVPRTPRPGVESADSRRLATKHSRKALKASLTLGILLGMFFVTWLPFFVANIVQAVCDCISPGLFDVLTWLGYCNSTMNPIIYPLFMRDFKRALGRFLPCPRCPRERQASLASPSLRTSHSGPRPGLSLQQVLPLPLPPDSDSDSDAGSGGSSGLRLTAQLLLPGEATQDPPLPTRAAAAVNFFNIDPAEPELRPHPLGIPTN
Chain of 5-hydroxytryptamine receptor 2A (P28223 whole entry): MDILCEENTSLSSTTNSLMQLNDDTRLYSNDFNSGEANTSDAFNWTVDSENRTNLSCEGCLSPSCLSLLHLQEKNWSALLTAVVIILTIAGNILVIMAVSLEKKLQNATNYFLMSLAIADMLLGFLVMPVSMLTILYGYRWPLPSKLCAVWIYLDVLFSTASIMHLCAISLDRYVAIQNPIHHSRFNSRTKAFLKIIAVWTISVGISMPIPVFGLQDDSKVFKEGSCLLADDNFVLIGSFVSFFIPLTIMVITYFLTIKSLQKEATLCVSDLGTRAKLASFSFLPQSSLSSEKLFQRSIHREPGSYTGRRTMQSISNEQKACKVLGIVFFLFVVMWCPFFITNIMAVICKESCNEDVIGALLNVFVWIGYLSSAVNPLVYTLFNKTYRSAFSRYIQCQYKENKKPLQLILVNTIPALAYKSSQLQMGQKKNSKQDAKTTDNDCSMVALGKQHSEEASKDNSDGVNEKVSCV
Chain of D(2) dopamine receptor (P14416 whole entry): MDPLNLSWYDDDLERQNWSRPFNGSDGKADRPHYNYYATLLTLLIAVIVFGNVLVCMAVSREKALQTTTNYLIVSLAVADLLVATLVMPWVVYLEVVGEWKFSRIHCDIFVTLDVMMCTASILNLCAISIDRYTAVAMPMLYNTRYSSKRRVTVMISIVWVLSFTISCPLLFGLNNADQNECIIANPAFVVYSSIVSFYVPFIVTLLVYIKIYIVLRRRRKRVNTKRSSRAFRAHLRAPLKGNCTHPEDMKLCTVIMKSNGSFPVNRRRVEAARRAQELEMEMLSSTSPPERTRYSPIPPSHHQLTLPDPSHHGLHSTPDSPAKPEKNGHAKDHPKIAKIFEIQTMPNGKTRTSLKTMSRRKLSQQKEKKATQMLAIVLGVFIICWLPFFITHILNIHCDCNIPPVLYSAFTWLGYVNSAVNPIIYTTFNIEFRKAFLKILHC
Chain of D(3) dopamine receptor (P35462 whole entry): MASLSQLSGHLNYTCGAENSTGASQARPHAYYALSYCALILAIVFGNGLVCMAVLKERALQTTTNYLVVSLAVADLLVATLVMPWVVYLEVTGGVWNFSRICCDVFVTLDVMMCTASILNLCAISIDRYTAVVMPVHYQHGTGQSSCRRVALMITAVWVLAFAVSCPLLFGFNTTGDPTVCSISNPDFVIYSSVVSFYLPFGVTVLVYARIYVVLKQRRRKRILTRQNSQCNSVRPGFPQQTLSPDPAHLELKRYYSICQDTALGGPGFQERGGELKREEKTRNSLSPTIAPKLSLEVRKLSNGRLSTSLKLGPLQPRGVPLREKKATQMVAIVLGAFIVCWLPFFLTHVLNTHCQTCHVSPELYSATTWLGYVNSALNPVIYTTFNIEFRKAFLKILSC

Structure (SMILES) | Intrinsic activity [2] | Intrinsic activity [3] | Intrinsic activity [9] | Kp at 1 h [18] | clearance [19] [mL/min/kg] | solubility [20] [µg/mL] | solubility [21] [µg/mL] | Cmax [22] [ng/mL] | solubility [23] [µg/mL] | half-life [24] [h] | AUC(0-inf) [25] [ng·h/mL] | bioavailability [26] [%] | inhibition [1] | ED50 [1] [mg/kg] | also measured
CC(=O)Nc1cccc(CCN2CCN(c3cccc4nc(C)ccc34)CC2)c1 | 0 | 0 |  |  |  |  |  |  |  |  |  |  | Dose-dependent effect |  | Activity [4]: Active
Cc1ccc2c(N3CCN(CCc4cccc(NC(=O)Nc5ccccc5)c4)CC3)cccc2n1 | 0 | 0 | 0 |  |  |  |  |  |  |  |  |  |  |  | Ki [5]: 316 nM; Ki [6]: 3.98 nM; Ki [7]: 0.316 nM; Ki [8]: 31.6 nM; Ki [10]: 2000 nM; Ki [11]: > 10000 nM; Ki [12]: 3.16 nM; Ki [13]: 316 nM; Ki [14]: 79.4 nM; Ki [15]: > 6310 nM; Ki [16]: 79.4 nM; Ki [17]: > 6310 nM
Cc1ccc2c(N3CCN(CCc4cccc(NS(C)(=O)=O)c4)CC3)cccc2n1.Cl.Cl |  |  |  | 0.5 | 7 | > 10000 | > 10000 | 243 | 600 | 3.9 | 1450 | 56 |  | 1 | 

Further lines, with some results ahead:

Intrinsic activity [2] | Intrinsic activity [3] | Intrinsic activity [9] | Kp at 1 h [18] | clearance [19] [mL/min/kg] | solubility [20] [µg/mL] | solubility [21] [µg/mL] | Cmax [22] [ng/mL] | solubility [23] [µg/mL] | half-life [24] [h] | AUC(0-inf) [25] [ng·h/mL] | bioavailability [26] [%] | Structure (SMILES) | inhibition [1] | ED50 [1] [mg/kg] | also measured
0 | 0 | 0 |  |  |  |  |  |  |  |  |  | Cc1ccc2c(N3CCN(CCc4cccc(N5CCNC5=O)c4)CC3)cccc2n1 | Dose-dependent effect |  | 
 |  |  | 0.7 | 10 | > 10000 | > 10000 | 98 | 5000 | 4.6 | 893 | 51 | CC(=O)Nc1cccc(CCN2CCN(c3cccc4nc(C)ccc34)CC2)c1.Cl.Cl |  | 0.09 | 
